≈ marks a conversion by molar mass, not a printed value.
Columns and labels:
[1] = system: Mycobacterium tuberculosis; assay: Antimycobacterial activity against Mycobacterium tuberculosis H37Rv by twofold agar dilution method; format: functional
Method in brief: (§1)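 Twofold agar dilution in Middlebrook 7H11 agar with 10% OADC (oleic acid, albumin, dextrose). Compounds dissolved in DMSO at 5 mg/mL (one in ethanol at 6 mg/mL), stock, stored cold. MIC determined for each strain. Strains: M. tuberculosis CIP 103471, H37Rv ATCC 27294, rifampicin-resistant ATCC 35838, M. avium CIP 103317.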

[2] = system: Mycobacterium tuberculosis; assay: Antimycobacterial activity against Mycobacterium tuberculosis CIP 103471 by twofold agar dilution method; format: functional; method in brief: as §1
[3] = Protection index, ratio of MNTD for african green monkey Vero cells to MIC for Mycobacterium tuberculosis CIP 103471; format: functional
Method in brief: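 Vero cells exposed to drug; after 72 h of incubation, morphology was checked microscopically. MNTD is the highest concentration with no morphological change. PI = MNTD/MIC, with MIC from twofold agar dilution in Middlebrook 7H11 + 10% OADC against M. tuberculosis CIP 103471.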

[4] = Cytotoxicity against african green monkey Vero cells after 72 hrs; format: cell-based; conditions: chlorocebus sabaeus
Method in brief: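 Vero cells exposed to compounds (stocks 5 mg/mL in DMSO; one compound 6 mg/mL in ethanol). After 72 h incubation, cells examined microscopically for morphological changes. Maximum non-toxic dose (MNTD) taken as the highest drug concentration producing no morphological change.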

[5] = system: Mycobacterium avium; assay: Antimycobacterial activity against Mycobacterium avium CIP 103317 by twofold agar dilution method; format: functional; method in brief: as §1

| Compound | MIC [1] | MIC [2] | PI [3] | MNTC at 72 h [4] | MIC [5] |
| --- | --- | --- | --- | --- | --- |
| CCc1c(CN2CCSCC2)cc(-c2ccccc2)n1-c1ccc(F)cc1 | 4 µg/mL (≈ 10.5 µM) | 2 µg/mL (≈ 5.26 µM) | 8 | 16 µg/mL | 16 µg/mL (≈ 42 µM) |
| Cc1ccc(-c2cc(CN3CCSCC3)c(C)n2-c2ccc(F)cc2)cc1 | – | 0.25 µg/mL (≈ 0.657 µM) | 256 | – | – |
| Cc1c(CN2CCSCC2)cc(-c2ccc(F)cc2)n1-c1ccccc1 | – | 0.5 µg/mL (≈ 1.36 µM) | 8 | – | – |
| CCc1c(CN2CCSCC2)cc(-c2ccc(F)cc2)n1-c1ccccc1F | 2 µg/mL (≈ 5.02 µM) | 2 µg/mL (≈ 5.02 µM) | 4 | 8 µg/mL | 8 µg/mL (≈ 20.1 µM) |
| CN[C@@H]1[C@H](O[C@H]2[C@H](O[C@H]3[C@H](O)[C@@H](O)[C@H](N=C(N)N)[C@@H](O)[C@@H]3N=C(N)N)O[C@@H](C)[C@]2(O)C=O)O[C@@H](CO)[C@H](O)[C@H]1O [STREPTOMYCIN] | 0.5 µg/mL (≈ 0.86 µM) | 0.5 µg/mL (≈ 0.86 µM) | 256 | 128 µg/mL | 8 µg/mL (≈ 13.8 µM) |
| Cc1c(CN2CCSCC2)cc(-c2ccccc2)n1-c1ccccc1 | – | 1 µg/mL (≈ 2.87 µM) | 32 | – | – |
| CCc1c(CN2CCN(C)CC2)cc(-c2ccc(Cl)cc2)n1-c1ccc(Cl)cc1 | 4 µg/mL (≈ 9.34 µM) | 2 µg/mL (≈ 4.67 µM) | 4 | 8 µg/mL | 4 µg/mL (≈ 9.34 µM) |
| Cc1c(CN2CCSCC2)cc(-c2ccccc2F)n1-c1ccccc1F | – | 1 µg/mL (≈ 2.6 µM) | 32 | – | – |
| CO[C@H]1/C=C/O[C@@]2(C)Oc3c(C)c(O)c4c(O)c(c(/C=N/N5CCN(C)CC5)c(O)c4c3C2=O)NC(=O)/C(C)=C\C=C\[C@H](C)[C@H](O)[C@@H](C)[C@@H](O)[C@@H](C)[C@H](OC(C)=O)[C@@H]1C [RIFAMPIN] | 0.25 µg/mL (≈ 0.304 µM) | 0.25 µg/mL (≈ 0.304 µM) | 256 | 64 µg/mL | 0.25 µg/mL (≈ 0.304 µM) |
| Cc1c(CN2CCSCC2)cc(-c2ccc(F)cc2)n1-c1ccc(F)cc1 | – | 1 µg/mL (≈ 2.6 µM) | 8 | – | – |
| CCc1c(CN2CCSCC2)cc(-c2ccc(F)cc2)n1-c1ccccc1 | 1 µg/mL (≈ 2.63 µM) | 1 µg/mL (≈ 2.63 µM) | 8 | 8 µg/mL | 8 µg/mL (≈ 21 µM) |
| CCc1c(CN2CCSCC2)cc(-c2ccccc2F)n1-c1ccccc1F | 8 µg/mL (≈ 20.1 µM) | 4 µg/mL (≈ 10 µM) | 2 | 8 µg/mL | 16 µg/mL (≈ 40.1 µM) |
| CCc1c(CN2CCSCC2)cc(-c2ccc(F)cc2)n1-c1ccc(F)cc1 | – | 16 µg/mL (≈ 40.1 µM) | 0.5 | 8 µg/mL | 16 µg/mL (≈ 40.1 µM) |
| CCc1c(CN2CCSCC2)cc(-c2ccccc2)n1-c1ccccc1 | 4 µg/mL (≈ 11 µM) | 2 µg/mL (≈ 5.52 µM) | 8 | 16 µg/mL | 8 µg/mL (≈ 22.1 µM) |
| Cc1c(CN2CCSCC2)cc(-c2ccc(F)cc2)n1-c1ccccc1F | – | 0.5 µg/mL (≈ 1.3 µM) | 16 | – | – |
| Cc1c(CN2CCSCC2)cc(-c2ccccc2)n1-c1ccc(F)cc1 | – | 0.4 µg/mL (≈ 1.09 µM) | 20 | – | – |
| CCc1c(CN2CCSCC2)cc(-c2ccc(C)cc2)n1-c1ccc(F)cc1 | 0.25 µg/mL (≈ 0.634 µM) | 0.25 µg/mL (≈ 0.634 µM) | >512 | > 128 µg/mL | 16 µg/mL (≈ 40.6 µM) |
| Cc1c(CN2CCN(C)CC2)cc(-c2ccc(Cl)cc2)n1-c1ccc(Cl)cc1 | 1 µg/mL (≈ 2.41 µM) | 1 µg/mL (≈ 2.41 µM) | 4 | 4 µg/mL | 0.5 µg/mL (≈ 1.21 µM) |

Reference: ChEMBL document CHEMBL1155279, “1,5-Diaryl-2-ethyl pyrrole derivatives as antimycobacterial agents: design, synthesis, and microbiological evaluation” (Eur J Med Chem, 2009)
